In the library only some 3.7% were active in any assay of this set; here they are far more common.
KCNQ1 block: inhibitors of human KCNQ1 channel, primary screen, cell-based, thallium flux, high-throughput. Potassium voltage-gated channel subfamily KQT member 1 (Homo sapiens), P51787. CHO-K1 KCNQ1, FluxOR thallium flux fluorescence; active compounds read high. B-score at 10 µM. 310,000 tested, 1.3% active. AID 2642, 2010;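 active = compounds whose thallium flux B-score, printed positive for inhibition, exceeds three library SD while starting fluorescence stays within three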;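 note: channel opened by potassium depolarization with thallium stimulus after 20 min compound exposure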
KCNK9 block: KCNK9 potassium channel inhibitors, primary screen, HEK293 cells, thallium flux; Potassium channel subfamily K member 9 (Homo sapiens), Q9NPC2; FluxOR thallium flux fluorescence; active compounds read low; B-score at 10 µM; 310,000 tested, 1.2% active;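 active = ratio B-score over 3 SD below the library mean, with starting fluorescence within 5 SD of its mean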;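 note: negative B-score means less thallium flux so channel inhibition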
Target sequence (Q9NPC2 whole entry, looked up): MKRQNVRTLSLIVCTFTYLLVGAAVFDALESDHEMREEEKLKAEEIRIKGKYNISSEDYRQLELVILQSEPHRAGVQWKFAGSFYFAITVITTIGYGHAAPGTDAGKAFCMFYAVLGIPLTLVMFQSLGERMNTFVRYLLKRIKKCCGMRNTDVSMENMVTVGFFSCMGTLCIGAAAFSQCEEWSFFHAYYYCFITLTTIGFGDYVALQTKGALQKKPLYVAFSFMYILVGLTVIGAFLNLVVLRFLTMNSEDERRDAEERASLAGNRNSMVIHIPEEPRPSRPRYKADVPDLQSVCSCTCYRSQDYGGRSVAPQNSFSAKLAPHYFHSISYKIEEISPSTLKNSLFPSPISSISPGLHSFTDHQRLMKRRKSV
hERG rescue: hERG rescue from dofetilide block, primary screen, cell-based, CHO-hERG, FluxOR thallium flux, dofetilide IC70; Voltage-gated inwardly rectifying potassium channel KCNH2 (Homo sapiens), Q12809; dofetilide IC70 present; activation (rescue from dofetilide block), less the hit threshold, % at 10 µM; 310,000 tested, 0.51% active; AID 1511, 2009;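 active = activation above the mean of controls blocked by dofetilide plus 5 SD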;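 note: thallium influx through hERG after potassium depolarization seen as dye fluorescence rise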
KCNQ1 pot: potentiators or activators of KCNQ1 channel, primary screen, cell-based, thallium flux, high-throughput. Potassium voltage-gated channel subfamily KQT member 1 (Homo sapiens), P51787. AID 2648, 2010. B-score at 10 µM. 310,000 tested, 0.35% active. CHO-K1 KCNQ1, thallium flux FluxOR fluorescence; active compounds read high;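 active = fluorescence ratio B-score, a plate-corrected score, at least three library SD, with initial intensity B-score within 5 SD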
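Medium – assay buffer, equal DMSO in all wells · Material – CHO-K1 cell line with stable KCNQ1 potassium channel expression · Signal – kinetic FluxOR thallium fluorescence, 10-s 1-Hz baseline, 110-s post-stimulus read · Compound – single concentration per compound, DMSO matched to controls · Schedule – 37 °C overnight plating, 90-min dark dye load, 20-min compound pretreatment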
KCNK3 block: human KCNK3 channel inhibitors, primary screen, CHO cells, FluxOR thallium flux, B-score. B-score at 10 µM. 340,000 tested, 0.84% active. FluxOR fluorescence; active compounds read low. Potassium channel subfamily K member 3 (Homo sapiens), O14649;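 active = B-score under library mean minus 4 SD, starting fluorescence ratio at most library mean plus 5 SD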;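 note: more negative B-score means stronger inhibition of thallium flux through KCNK3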
Target sequence (O14649 whole entry, looked up): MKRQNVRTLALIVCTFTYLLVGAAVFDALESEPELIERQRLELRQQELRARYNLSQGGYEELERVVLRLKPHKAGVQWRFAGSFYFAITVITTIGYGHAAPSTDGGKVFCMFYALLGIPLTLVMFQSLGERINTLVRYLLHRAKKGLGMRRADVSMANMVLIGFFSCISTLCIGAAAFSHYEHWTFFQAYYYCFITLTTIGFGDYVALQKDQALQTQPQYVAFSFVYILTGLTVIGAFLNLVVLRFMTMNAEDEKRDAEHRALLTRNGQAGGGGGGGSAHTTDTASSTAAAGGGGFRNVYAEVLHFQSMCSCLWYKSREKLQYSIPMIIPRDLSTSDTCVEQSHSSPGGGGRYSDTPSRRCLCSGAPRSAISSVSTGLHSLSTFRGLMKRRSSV
Kir21 block: inhibitors of mouse Kir2.1 inward-rectifier potassium channel; Inward rectifier potassium channel 2 (Mus musculus), P35561; HEK293-Kir2.1, FluxOR thallium flux fluorescence; active compounds read low; B-score at 10 µM; 310,000 tested, 0.85% active; AID 1672, 2009;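 active = fluorescence ratio B-score at or below minus 3 SD of library scores, with starting-brightness B-score within 2 SD, cut at about -4.2 in these data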;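 note: channel flux triggered by added potassium and thallium sulfate stimulus; B-score of peak minus minimum fluorescence over baseline after thallium stimulus; more negative B-score means stronger Kir2.1 block with less thallium influx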
KCNK3 inh conf: retest of human KCNK3 channel inhibitors, confirmation, CHO cells, FluxOR thallium flux, triplicate; 2,400 tested, 99% active; ratio percent of control, % at 10 µM; shares compounds with KCNK3 block; AID 651638, 2012; FluxOR fluorescence; 0% buffer, 100% carvedilol maximal block;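 active = ratio percent of control, averaged over triplicates, above buffer control mean plus 5 SD, cut at about 64% in these data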;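 note: ratio is the fluorescence rise from min to max over baseline after thallium stimulus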
KCNK3 noninduced: thallium flux inhibition in non-induced cells, primary screen, counter-screen for KCNK3 inhibitor project, cell-based, non-induced KCNK3 line, FluxOR thallium, triplicate; thallium flux ratio (lower = more inhibition) at 10 µM; 2,400 tested, 40% active; non-induced KCNK3 parental cells; active compounds read low; AID 651747, 2012; shares compounds with KCNK3 block;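 active = thallium flux ratio, averaged over three wells, more than 5 SD below the buffer control mean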;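 note: host cells are CHO cells without KCNK3 induction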
Large screens that a line does not name were inactive (follow-up assays come after a bar, where shown).

CC(C)NC(=O)Nc1cccc2c1O[C@H](CN(C)C(=O)Nc1ccccc1)[C@@H](C)CN([C@H](C)CO)C2=O	none (no result: KCNQ1 block, KCNK9 block, hERG rescue, KCNQ1 pot, Kir21 block)
COc1cc(/C=N/O)cc(Br)c1OCc1ccc(Cl)cc1	none
COc1ccc(N2CCN(C(=O)COC(=O)CCOc3ccccc3C)CC2)cc1	none
N#C/C(=N\Nc1cccc(C(F)(F)F)c1)C(=O)c1csc(-c2cccnc2)n1	KCNQ1 block 7, KCNK3 block -9.43 | KCNK3 inh conf 100.7 | KCNK3 noninduced 0.13
CNc1c(NS(=O)(=O)c2ccc(C3CCCCC3)cc2)c(=O)oc2ccccc12	KCNK3 block -9.4 | KCNK3 inh conf 87.0 | KCNK3 noninduced inactive
N#Cc1cc2cc3ccccc3nc2n2c(=O)c3ccccc3nc12	KCNK3 block -9.6 | KCNK3 inh conf 122.3 | KCNK3 noninduced 0.124
COc1ccc(NC(=O)CN(C)C(=O)C(C)Oc2ccc(Br)cc2)cc1 (configuration not stated)	none
CCOC(=O)CN1C(=O)/C(=C/c2c(F)cccc2Cl)Oc2ccccc21	KCNQ1 block 6, KCNK9 block -7.8, KCNK3 block -8.8 | KCNK3 inh conf 123 | KCNK3 noninduced inactive
CCC1CCCCN1S(=O)(=O)c1ccc(NC(=O)c2nc(S(C)(=O)=O)ncc2Cl)cc1 (configuration not stated)	KCNK3 block -11.1 | KCNK3 inh conf 113.7 | KCNK3 noninduced 0.135
O=C(NC1CC1)c1cccc(NC(=O)c2cn3ccccc3n2)c1	KCNK3 block -12 (no result: KCNQ1 block, KCNK9 block, hERG rescue, KCNQ1 pot, Kir21 block) | KCNK3 inh conf 60 | KCNK3 noninduced inactive
COc1cc2ccccc2cc1C(=O)N(CCN(C)C)c1nc2c(C)cccc2s1	none
CCN(CC)S(=O)(=O)c1cc(NC(=S)NC(=O)C2CCCC2)ccc1C	KCNK3 block -15.6 (no result: KCNQ1 block, KCNK9 block, hERG rescue, KCNQ1 pot, Kir21 block) | KCNK3 inh conf 101.0 | KCNK3 noninduced inactive
COc1c(C)cc(Br)cc1C(=O)Nc1ccc(Cc2ccncc2)cc1	KCNK3 block -9.67 | KCNK3 inh conf 116.7 | KCNK3 noninduced inactive
CCCCn1c(N)c(N(CC(C)C)C(=O)COC(=O)Cc2c(C)nc3ccccc3c2C)c(=O)[nH]c1=O	none
CCOC(=O)C1(Cc2cccc(Cl)c2)CCCN(CCO)C1 (configuration not stated)	none
Cc1nn(Cc2ccc(Cl)cc2)c(C)c1NC(=O)c1noc2c1CCc1ccccc1-2	KCNK3 block -8.75 | KCNK3 inh conf 117.0 | KCNK3 noninduced inactive
COc1ccc(CCNC(=O)C(=O)NCC2CCCN2S(=O)(=O)c2ccccc2)cc1OC (configuration not stated)	none
O=C(CSc1ncn[nH]1)NCCOc1ccccc1	none
CCN(CC)Cc1c(O)ccc2occ(C(=O)c3ccc(OC)cc3)c12	none
O=S(=O)(NCCSc1ccccn1)c1ccc(Br)cc1	none
C=CCn1c(NC(C)c2cc(Cl)ccc2O)nc2ccccc21 (configuration not stated)	KCNK9 block -6.63, KCNK3 block -11.9 | KCNK3 inh conf 122.0 | KCNK3 noninduced 0.143
[O-][N+](=C(c1ccccc1)c1ccccc1)c1ccccc1	none (no result: KCNQ1 block, KCNK9 block, hERG rescue, KCNQ1 pot, Kir21 block)
Cc1nonc1C1CCCN1Cc1cn[nH]c1-c1ccc(-c2ccccc2)cc1 (configuration not stated)	KCNK9 block -7.03, KCNK3 block -8.89 | KCNK3 inh conf 102.3 | KCNK3 noninduced inactive
CC(C)(C)NC(=O)c1ccc(Sc2ccccc2)c([N+](=O)[O-])c1	KCNK3 block -9 | KCNK3 inh conf 119 | KCNK3 noninduced inactive
COc1ccc(-n2c(=S)[nH]c3ccccc32)cc1	none
O=[N+]([O-])c1ccccc1/C=N\N1CCN(Cc2ccccc2Cl)CC1	KCNK3 block -8.9 | KCNK3 inh conf 99 | KCNK3 noninduced inactive
COc1ccc(C)cc1NC(=O)CSc1nnc2ccc(-c3cccnc3)nn12	none
CC(Cc1cccs1)NC(=O)Nc1ccccc1 (configuration not stated)	KCNK3 block -9 | KCNK3 inh conf 90 | KCNK3 noninduced inactive
CC(C)Cn1c(SCc2nc3ccccc3c(=O)[nH]2)nc2ccccc2c1=O	KCNK9 block -6.74, KCNK3 block -10.1 | KCNK3 inh conf 102.0 | KCNK3 noninduced inactive
COC(=O)c1ccc(N2CC3CNC(=O)C2(C(=O)OC)N3C)cc1 (configuration not stated)	none (no result: KCNQ1 block, KCNK9 block, hERG rescue, KCNQ1 pot, Kir21 block)
O=C(CSc1nnc(-c2ccccn2)o1)Nc1ccccc1F	none
CN(C(=O)c1cccc(NC(=O)Cc2cccc(NC(=O)C3CCN(C(=O)C4CCCCC4)CC3)c2)c1)C1CC1	none (no result: KCNQ1 block, KCNK9 block, hERG rescue, KCNQ1 pot, Kir21 block)
O=c1[nH]c(CSc2ccccn2)nc2c1oc1ccccc12	none
CC(Oc1ccccc1)C(=O)Nc1cccc(-c2nc3ccccc3[nH]2)c1 (configuration not stated)	KCNK9 block -7.36, KCNK3 block -11.2 | KCNK3 inh conf 100.3 | KCNK3 noninduced 0.142
CCc1nc(SCC(=O)c2ccccc2)c2ccccc2n1	KCNK3 block -9.4 | KCNK3 inh conf 88 | KCNK3 noninduced inactive
O=[N+]([O-])C(=C1SCCS1)C(=C(Cl)Cl)N1CCCCC1	KCNK3 block -11 | KCNK3 inh conf 105 | KCNK3 noninduced inactive
c1ccc(Oc2cccc(OCCCCSc3ncccn3)c2)cc1	KCNK3 block -10.6 | KCNK3 inh conf 89.0 | KCNK3 noninduced 0.154
Cc1ccc(Cn2nc(C)c(C(=O)NCC(c3cccs3)N3CCOCC3)c2Cl)cc1 (configuration not stated)	none
CCc1ccc(NC(=O)CC2S/C(=N/N=C3CCCCCC3)NC2=O)cc1 (configuration not stated)	none
OCC(O)C(O)C(O)C(O)c1nc2ccccc2[nH]1 (configuration not stated)	none
O=C(NCCn1cc(SCc2ccccc2)c2ccccc21)c1ccccc1F	KCNQ1 block 8, KCNK3 block -15.5 | KCNK3 inh conf 124.3 | KCNK3 noninduced 0.146
C[C@H](CO)N1C[C@H](C)[C@@H](CN(C)Cc2ccc(Cl)c(Cl)c2)Oc2c(NS(=O)(=O)c3cccs3)cccc2C1=O	KCNK3 block -14 (no result: KCNQ1 block, KCNK9 block, hERG rescue, KCNQ1 pot, Kir21 block) | KCNK3 inh conf 127 | KCNK3 noninduced 0.14
